Data: ChEMBL document CHEMBL4033786, “Discovery of Novel 1-Cyclopentenyl-3-phenylureas as Selective, Brain Penetrant, and Orally Bioavailable CXCR2 Antagonists” (J Med Chem, 2018)
≈ marks a conversion by molar mass, not a printed value.

Assays:
[1] = target: T1, C-X-C chemokine receptor type 2 (Homo sapiens, UniProt P25025); experiment: Antagonist activity at TEV protease cleavage site linked GAL4-VP16-fused recombinant human CXCR2 expressed in cells assessed as inhibition of […] human CXCL1-stimulated beta-arrestin recruitment by CCF4-AM-fluorescence based FRET assay; assay type: cell-based; details: read-out: pIC50 (converted)
T1 sequence (P25025 whole entry): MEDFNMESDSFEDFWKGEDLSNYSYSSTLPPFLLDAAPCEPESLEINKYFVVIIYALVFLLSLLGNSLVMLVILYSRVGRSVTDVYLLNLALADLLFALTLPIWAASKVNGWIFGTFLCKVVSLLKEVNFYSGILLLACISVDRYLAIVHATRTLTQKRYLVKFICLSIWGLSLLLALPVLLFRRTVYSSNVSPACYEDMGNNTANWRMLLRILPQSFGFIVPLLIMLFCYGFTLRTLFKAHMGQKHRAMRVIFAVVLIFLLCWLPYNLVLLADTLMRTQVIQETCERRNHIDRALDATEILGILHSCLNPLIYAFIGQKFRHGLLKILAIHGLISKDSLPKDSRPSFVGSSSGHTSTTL
In short: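 Stable cell line expressing recombinant human CXCR2 linked to a TEV site and Gal4-VP16. Cells were starved 24 h at 37 °C, 5% CO2, then resuspended at ~200,000 cells/mL. They were given compound in DMSO (concentration-response), stimulated with 80 nM hCXCL1 and incubated overnight at 37 °C. CCF4-AM substrate was then added for 2 h at RT in the dark.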

[2] = Solubility of compound in fasted state simulated intestinal fluid measured after 4 hrs; assay type: physicochemical
In short: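 Solubility in FaSSIF, read after 4 h incubation.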

[3] = Efflux ratio of passive permeability in MDCK2-MDR1 cells transduced with BacMam2-BCRP at 3 uM after 90 mins by Transwell assay; assay type: ADME, cell-based, Canis lupus familiaris, MDCK-MDR1; details: dog
In short: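 MDCKII-MDR1 cells transduced with BacMam2-BCRP in Transwells. Compound at 3 μM was measured in duplicate, A→B and B→A, after 90 min, with and without 5 μM GF120918. ER = B→A/A→B permeability without inhibitor. System qualified with amprenavir and dantrolene ERs.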

[4] = Passive permeability in MDCK2-MDR1 cells transduced with BacMam2-BCRP at 3 uM after 90 mins by Transwell assay; assay type: ADME, cell-based, Canis lupus familiaris, MDCK-MDR1; details: dog; read-out: permeability
In short: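 MDCKII-MDR1 cells transduced with BacMam2-BCRP and grown in Transwells. Compound at 3 μM, in duplicate, was incubated 90 min A→B (and B→A) with and without GF120918 (5 μM, dual P-gp/BCRP inhibitor). Passive permeability (Pexact, nm/s) was calculated by an equation from earlier work. The permeability ratio is A→B permeability with GF120918 over A→B permeability without it.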

[5] = target: T1, C-X-C chemokine receptor type 2; experiment: Antagonist activity at CXCR2 in human whole blood assessed as inhibition of GROalpha-stimulated CD11b upregulation preincubated for 15 mins followed by GROalpha stimulation measured after 15 mins by FITC-staining based FACS analysis

SMILES | IC50 [1] | solubility at 4 h [2] | efflux ratio at 1.5 h, 3 µM [3] | Papp at 1.5 h, 3 µM [4] | IC50 [5]
CC(C)(CO)S(=O)(=O)c1c(Cl)ccc(NC(=O)N[C@H]2CCC=C2Cl)c1O | 0.501 µM |  |  |  | 
CO[C@@H]1CCC[C@H]1NC(=O)Nc1ccc(Cl)c(S(=O)(=O)C(C)C)c1O (racemic) | 0.251 µM |  |  |  | 
CC1=CCC[C@H]1NC(=O)Nc1ccc(Cl)c(S(=O)(=O)C2CCN(CC(F)F)CC2)c1O | 0.00251 µM | 59 µg/mL (≈ 123 µM) | 9.4 | 17.7 ×10⁻⁶ cm/s | 
CC1=CCC[C@H]1NC(=O)Nc1ccc(Cl)c(S(=O)(=O)C2(C)CCOCC2)c1O | 0.000501 µM | 6.1 µg/mL (≈ 14.2 µM) | 3.4 | 53.2 ×10⁻⁶ cm/s | 0.2 µM
O=C1CN(/N=C/c2ccc(-c3ccc([N+](=O)[O-])cc3)o2)C(O)=N1 [DANTROLENE] |  |  | > 5 |  | 
CC(C)S(=O)(=O)c1c(Cl)ccc(NC(=O)NC2CCN(C)CC2)c1O | > 10 µM |  |  |  | 
CC(C)(CCO)S(=O)(=O)c1c(Cl)ccc(NC(=O)N[C@@H]2CCC=C2Cl)c1O | 0.000251 µM |  |  |  | 
CC1=CCCCC1NC(=O)Nc1ccc(Cl)c(S(=O)(=O)C(C)C)c1O (racemic) | 0.0126 µM |  |  |  | 
CC(C)S(=O)(=O)c1c(Cl)ccc(NC(=O)NC2CCC=C2Cl)c1O (racemic) | 0.001 µM |  |  |  | 
CC1=CCC[C@H]1NC(=O)Nc1ccc(Cl)c(S(=O)(=O)C2(CF)CCOCC2)c1O | 0.00126 µM | 14.9 µg/mL (≈ 33.3 µM) | 18.7 | 21.8 ×10⁻⁶ cm/s | 0.251 µM
CC(C)S(=O)(=O)c1c(Cl)ccc(NC(=O)NC2CCCCC2)c1O | 0.0501 µM |  |  |  | 
CC1CCC(NC(=O)Nc2ccc(Cl)c(S(=O)(=O)C(C)C)c2O)C1 (racemic) | 0.2 µM |  |  |  | 
O=C(Nc1ccc(Cl)c(S(=O)(=O)C2(F)CCOCC2)c1O)N[C@H]1CCC=C1Cl | 0.1 µM |  |  |  | 
CC1=CCC[C@H]1NC(=O)Nc1ccc(Cl)c(S(=O)(=O)C(C)(C)C2COC2)c1O | 0.000251 µM | 7 µg/mL (≈ 16.3 µM) | 3.2 | 29.6 ×10⁻⁶ cm/s | 
CC1=CCC[C@H]1NC(=O)Nc1ccc(Cl)c(S(=O)(=O)C2CCCOC2)c1O (stereo not given in full) | 0.00158 µM | 13.7 µg/mL (≈ 33 µM) | 9.6 | 26.3 ×10⁻⁶ cm/s | 0.251 µM
CC(C)S(=O)(=O)c1c(Cl)ccc(NC(=O)NC2CCC3CC32)c1O (stereo not given) | 0.0251 µM |  |  |  | 
O=C(Nc1ccc(Cl)c(S(=O)(=O)C2COC2)c1O)N[C@H]1CCC=C1Cl | 2.51 µM |  |  |  | 
CC1=C(F)CCC1NC(=O)Nc1ccc(Cl)c(S(=O)(=O)C(C)C)c1O (racemic) | 0.00158 µM |  |  |  | 
COC1CCCCC1NC(=O)Nc1ccc(Cl)c(S(=O)(=O)C(C)C)c1O (racemic) | 1.58 µM |  |  |  | 
CC1=C(Cl)CCC1NC(=O)Nc1ccc(Cl)c(S(=O)(=O)C(C)C)c1O (racemic) | 0.00316 µM |  |  |  | 
CC1=CCC[C@H]1NC(=O)Nc1ccc(Cl)c(S(=O)(=O)C(C)(C)CN(C)C)c1O | 0.126 µM | 395 µg/mL (≈ 920 µM) |  |  | 
CC1=CCC[C@H]1NC(=O)Nc1ccc(Cl)c(S(=O)(=O)C2CCN(CCF)CC2)c1O | 0.000631 µM | 288 µg/mL (≈ 625 µM) | 7.3 | 21.2 ×10⁻⁶ cm/s | 0.2 µM
CC1=CCC[C@H]1NC(=O)Nc1ccc(Cl)c(S(=O)(=O)C2(CCF)CCOCC2)c1O | 0.0316 µM | 26.7 µg/mL (≈ 57.9 µM) | 10.8 | 33.7 ×10⁻⁶ cm/s | 
CC1=CCCC1NC(=O)Nc1ccc(Cl)c(S(=O)(=O)C(C)C)c1O (racemic) | 0.000398 µM |  |  |  | 
CCC1CCCC1NC(=O)Nc1ccc(Cl)c(S(=O)(=O)C(C)C)c1O (racemic) | 0.0631 µM |  |  |  | 
CC1=CCC[C@H]1NC(=O)Nc1ccc(Cl)c(S(=O)(=O)C2(C)CCOC2)c1O (stereo not given in full) | 0.00126 µM | 33.2 µg/mL (≈ 80 µM) | 3.8 | 31.8 ×10⁻⁶ cm/s | 0.126 µM

SMILES | IC50 [1] | solubility at 4 h [2] | efflux ratio at 1.5 h, 3 µM [3] | Papp at 1.5 h, 3 µM [4] | IC50 [5]
CC(C)(CCO)S(=O)(=O)c1c(Cl)ccc(NC(=O)N[C@H]2CCC=C2Cl)c1O | 0.0794 µM |  |  |  | 
CC1=CCC[C@H]1NC(=O)Nc1ccc(Cl)c(S(=O)(=O)C2CC3(COC3)C2)c1O | 0.001 µM | 127 µg/mL (≈ 297 µM) | 25.5 | 12.4 ×10⁻⁶ cm/s | 
CC1=CCC[C@H]1NC(=O)Nc1ccc(Cl)c(S(=O)(=O)C2(C)CCN(C3CCC3)CC2)c1O | 0.00398 µM | 139 µg/mL (≈ 289 µM) |  |  | 
CC(C)S(=O)(=O)c1c(Cl)ccc(NC(=O)NC2CCCC2)c1O | 0.01 µM |  |  |  | 
CC1=CCC[C@H]1NC(=O)Nc1ccc(Cl)c(S(=O)(=O)C2(F)CCOCC2)c1O | 0.0002 µM | 3.3 µg/mL (≈ 7.62 µM) | 6.2 | 32.3 ×10⁻⁶ cm/s | 0.0631 µM
CC(C)S(=O)(=O)c1c(Cl)ccc(NC(=O)NC2CCCC2(C)C)c1O (racemic) | 0.158 µM |  |  |  | 
CC1CCCCC1NC(=O)Nc1ccc(Cl)c(S(=O)(=O)C(C)C)c1O (racemic) | 0.316 µM |  |  |  | 
CC(C)S(=O)(=O)c1c(Cl)ccc(NC(=O)NC2CCCC23CC3)c1O (racemic) | 0.0398 µM |  |  |  | 
CC(C)S(=O)(=O)c1c(Cl)ccc(NC(=O)NC2C=CCCC2)c1O (racemic) | 0.01 µM |  |  |  | 
CC(C)S(=O)(=O)c1c(Cl)ccc(NC(=O)Nc2cccc(F)c2Cl)c1O | 0.000398 µM |  |  |  | 
CC1CCCC1NC(=O)Nc1ccc(Cl)c(S(=O)(=O)C(C)C)c1O (racemic) | 0.01 µM |  |  |  | 
CC(C)S(=O)(=O)c1c(Cl)ccc(NC(=O)NC2CCN(C)C2)c1O (racemic) | > 10 µM |  |  |  | 
CC(C)S(=O)(=O)c1c(Cl)ccc(NC(=O)NC2CCC=C2C(F)(F)F)c1O (racemic) | 0.0251 µM |  |  |  | 
CC1=CCC[C@H]1NC(=O)Nc1ccc(Cl)c(S(=O)(=O)C2CCN(CC(F)(F)F)CC2)c1O | 0.316 µM |  |  |  | 
CC(C)S(=O)(=O)c1c(Cl)ccc(NC(=O)NC2C=CCC2)c1O (racemic) | 0.00631 µM |  |  |  | 
CC1=CCC[C@H]1NC(=O)Nc1ccc(Cl)c(S(=O)(=O)C2(F)CCOC2)c1O (stereo not given in full) | 0.000794 µM | 39 µg/mL (≈ 93.1 µM) | 7 | 28.1 ×10⁻⁶ cm/s | 
CC(C)S(=O)(=O)c1c(Cl)ccc(NC(=O)NC2CCC=C2F)c1O (racemic) | 0.01 µM |  |  |  | 
CC(C)S(=O)(=O)c1c(Cl)ccc(NC(=O)NC2CCOCC2)c1O | 1.26 µM |  |  |  | 
CC(C)CN(C[C@@H](O)[C@H](Cc1ccccc1)NC(=O)O[C@H]1CCOC1)S(=O)(=O)c1ccc(N)cc1 |  |  | > 12 |  | 
O=C(Nc1ccc(Cl)c(S(=O)(=O)C2(F)CCOCC2)c1O)N[C@@H]1CCC=C1Cl | 0.000501 µM |  |  |  | 
CC(C)S(=O)(=O)c1c(Cl)ccc(NC(=O)NC2CCCC=C2Cl)c1O (racemic) | 0.01 µM |  |  |  | 
CC(C)(CO)S(=O)(=O)c1c(Cl)ccc(NC(=O)N[C@@H]2CCC=C2Cl)c1O | 0.00398 µM |  |  |  | 
O=C(Nc1ccc(Cl)c(S(=O)(=O)C2COC2)c1O)N[C@@H]1CCC=C1Cl | 0.316 µM |  |  |  | 
CC1=CCC[C@H]1NC(=O)Nc1ccc(Cl)c(S(=O)(=O)[C@@H]2CC[C@@H](O)C2)c1O | 0.000251 µM | 15.1 µg/mL (≈ 36.4 µM) | 26.8 | 7.2 ×10⁻⁶ cm/s | 
CC(C)S(=O)(=O)c1c(Cl)ccc(NC(=O)NC2CCCOC2)c1O (racemic) | 0.631 µM |  |  |  | 
